Screening results as filed in PubChem BioAssay.
Shown are actives, neighbours in structure and some others; about 2.3% of the full set was active somewhere.
Tn6 DDE FP = disrupts Tn6 cyclic peptide binding to fibrin D-Dimer-E complex | 370,000 compounds, 0.21% hits | Fibrin DD(E) TRITC-Tn6 fluorescence polarization displacement | P02675 | inhibition, % at 8.3 µM;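 active = inhibition above a per-campaign cutoff: mean of compounds within control limits plus 3 SD, cut at about 15% in these data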;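 also: 0% = median of all compound wells on the plate and 100% = blocking peptide control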
ADAM10 inh = ADAM10 inhibition, QFRET primary screen. recombinant ADAM10, EDANS/DABCYL FRET peptide cleavage, 3 h. 370,000 compounds, 0.62% hits. O14672. inhibition, % at 7 µM;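 active = inhibition above a per-campaign cutoff equal to the mean of compounds falling between control-based bounds plus 3 SD, cut at about 20% in these data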;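 also: 0% = DMSO wells while the 100% control is not disclosed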
ADAM17 inh = inhibits human ADAM17; P78536; recombinant ADAM17, EDANS/DABCYL FRET peptide cleavage; inhibition, % at 6.95 µM; 370,000 compounds, 0.83% hits; AID 720648;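 active = inhibition above the mean of compounds lying between control limits plus 3 SD, set per campaign, cut at about 8.5% in these data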;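 also: 0% = DMSO-only wells as the low control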
PLC-beta3 inh = inhibitors of human phospholipase C beta3. Q01970. Purified PLC-beta3, fluorogenic substrate, fluorescence. inhibition, % at 12.2 µM. 370,000 compounds, 0.18% hits; in the data active = inhibition above about 11%;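 also: 0% = median of compound wells on plate and 100% = full blocker control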
Tn7 DDE FP = inhibitors of Tn7 peptide binding to human fibrin DD(E); P02675; FP displacement of FITC-Tn7 peptide from fibrin DD(E); 0% = median of compound wells per plate; inhibition, % at 8.3 µM; 370,000 compounds, 0.13% hits;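 active = inhibition above the mean of compounds falling within the control limits plus 3 SD of them, cut at about 14% in these data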;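 also: 0% = plate median of compound wells and 100% = 10 µM Aha-Tn7 peptide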
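Assay system: Human fibrin DD(E) protein | Medium: Tris buffer with calcium and detergent, pH 7.8 | Reagent: 0.1 µM fluorescent Tn7 | Compound dosing: Single point at 8.3 µM | Times: 10 min preincubation, 3 h with tracer, room temperature | Detection: Fluorescence polarization of the labelled Tn7 tracer | Controls: Aha-Tn7 high control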
PLC-gamma1 inh = blocks human PLC-gamma1 enzyme activity; purified PLC-gamma1, fluorogenic substrate, fluorescence; inhibition, % at 12.2 µM; 370,000 compounds, 0.84% hits; AID 720700
ADAM10 ctr = inhibits human ADAM10 in ADAM17 exosite counter-screen. shares compounds with ADAM17 inh. recombinant ADAM10, EDANS/DABCYL FRET peptide cleavage, 3 h. inhibition, % at 6.95 µM. 2,900 compounds, 47% hits. AID 743256;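 active = mean inhibition over the triplicate runs exceeds the activity threshold set in the earlier primary screen, cut at about 20% in these data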;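 also: 0% = DMSO wells and 100% = marimastat wells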
ADAM17 confirm = human ADAM17 inhibition, confirmation | AID 743257 | shares compounds with ADAM17 inh | 2,900 compounds, 65% hits | inhibition, % at 6.95 µM | recombinant ADAM17, EDANS/DABCYL QFRET peptide cleavage;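 active = mean inhibition across replicates above the hit cutoff set in the primary screen, cut at about 8.5% in these data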;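 also: 0% = DMSO wells and 100% = marimastat wells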
PLCg1 ctr = PLC-gamma1 inhibition, counter-screen for PLC-beta3 hits | purified PLC-gamma1, fluorogenic substrate, fluorescence | 3,300 compounds, 3.1% hits | shares compounds with PLC-gamma1 inh | inhibition, % at 12.3 µM
PLCbeta3 conf = confirmation of human PLC-beta3 inhibitors; shares compounds with PLC-gamma1 inh; AID 743261; purified PLC-beta3, fluorogenic substrate fluorescence; 3,300 compounds, 1% hits; inhibition, % at 12.3 µM; in the data active = inhibition above about 11%
Active calls of the source: *. Rule as the data show it, unless noted: active = inhibition above about 9.5%; inactive = the rest.

Results for CN(Cc1ccccc1)C(=O)c1ccc(NC(=O)Cc2ccc(NC(=O)C3CCN(C(=O)C4CCCC4)CC3)cc2)cc1 ?
Tn6 DDE FP: -10.5; ADAM10 inh: 2.6; ADAM17 inh: 9.1*; PLC-beta3 inh: 5.3; Tn7 DDE FP: -2.8; PLC-gamma1 inh: 10.0*; ADAM10 ctr: 33.1*; ADAM17 confirm: 9.2*; PLCg1 ctr: -3.8; PLCbeta3 conf: 3.0

How did O=[N+]([O-])c1cc([N+](=O)[O-])c(Oc2cccnc2Br)cc1NN1CCCCC1 do in these assays?
Tn6 DDE FP: -1.4; ADAM10 inh: 3.3; ADAM17 inh: 11.3*; PLC-beta3 inh: 10.3; Tn7 DDE FP: 0.6; PLC-gamma1 inh: 10.9*; ADAM10 ctr: 25.6*; ADAM17 confirm: 15.4*; PLCg1 ctr: 5.2; PLCbeta3 conf: 4.5

Results for COc1ccc(S[C@]2(C(=O)N3CCCC3)CC(=O)N(c3ccccc3OC)[C@@H]2c2ccc(OC)cc2)cc1 ?
Tn6 DDE FP: 3.9; ADAM10 inh: 8.9; ADAM17 inh: 7.4; PLC-beta3 inh: 2.1; Tn7 DDE FP: 2.1; PLC-gamma1 inh: 3.5

What do the screens show for `COC(=O)c1ccc(CN2CCCC(CNC(=O)Cc3ccc(OC)cc3)C2)cc1` (centres undefined)?
Tn6 DDE FP: 6.0; ADAM10 inh: 1.2; ADAM17 inh: -0.1; PLC-beta3 inh: -5.0; Tn7 DDE FP: 1.0; PLC-gamma1 inh: -1.2

How did CCCC1(CCC)NC(=O)N(CC(=O)Nc2ccc(Cl)c(S(=O)(=O)N3CCOCC3)c2)C1=O do in these assays?
Tn6 DDE FP: -11.0; ADAM10 inh: 16.1; ADAM17 inh: 15.4*; PLC-beta3 inh: 4.1; Tn7 DDE FP: 3.5; PLC-gamma1 inh: 10.7*; ADAM10 ctr: 2.8; ADAM17 confirm: 1.6; PLCg1 ctr: 2.8; PLCbeta3 conf: 0.1

What do the screens show for `CCNC(=O)C/C(C)=N/NC(=O)C1CCCCC1`?
Tn6 DDE FP: 5.0; ADAM10 inh: 7.3; ADAM17 inh: 8.9*; PLC-beta3 inh: 7.7; Tn7 DDE FP: -2.4; PLC-gamma1 inh: 10.6*; ADAM10 ctr: -2.7; ADAM17 confirm: -0.2; PLCg1 ctr: 0.2; PLCbeta3 conf: -0.7

How did Cc1ccc(-c2ccc(/C=N/NC(=S)Nc3ccccc3)o2)cc1[N+](=O)[O-] do in these assays?
Tn6 DDE FP: -7.2; ADAM10 inh: 13.6; ADAM17 inh: 14.2*; PLC-beta3 inh: -1.0; Tn7 DDE FP: -4.4; PLC-gamma1 inh: 9.7*; ADAM10 ctr: 24.4*; ADAM17 confirm: 16.9*; PLCg1 ctr: -13.3; PLCbeta3 conf: -14.5

What do the screens show for `O=C(NCCOCC(F)(F)C(F)F)c1cc(F)c(F)cc1Cl`?
Tn6 DDE FP: 1.1; ADAM10 inh: 8.7; ADAM17 inh: 8.7*; PLC-beta3 inh: 1.6; Tn7 DDE FP: 2.5; PLC-gamma1 inh: 15.1*; ADAM10 ctr: -7.4; ADAM17 confirm: 1.5; PLCg1 ctr: -2.7; PLCbeta3 conf: -5.1

What do the screens show for `CCN(CC)S(=O)(=O)c1ccc(C(=O)OCn2nnc3ccccc3c2=O)cc1`?
Tn6 DDE FP: 6.4; ADAM10 inh: 11.9; ADAM17 inh: 10.4*; PLC-beta3 inh: 16.9*; Tn7 DDE FP: 4.8; PLC-gamma1 inh: 7.0; ADAM10 ctr: 6.7; ADAM17 confirm: 5.4; PLCg1 ctr: -2.1; PLCbeta3 conf: -0.7

What do the screens show for `COc1ccc(S(=O)(=O)N(C)CC(=O)NCc2ccc3c(c2)OCO3)cc1`?
Tn6 DDE FP: 7.0; ADAM10 inh: 0.2; ADAM17 inh: 0.5; PLC-beta3 inh: -4.9; Tn7 DDE FP: 3.5; PLC-gamma1 inh: -2.4

Results for Cc1cc(C)nc(SCCN(C)C)n1 ?
Tn6 DDE FP: -1.8; ADAM10 inh: 3.9; ADAM17 inh: -2.3; PLC-beta3 inh: 3.8; Tn7 DDE FP: 3.3; PLC-gamma1 inh: 2.5

How did COC(=O)C1CCN(C(=O)c2ccccc2Oc2ccccc2)CC1 do in these assays?
Tn6 DDE FP: -1.9; ADAM10 inh: 5.0; ADAM17 inh: 0.7; PLC-beta3 inh: 6.1; Tn7 DDE FP: -1.9; PLC-gamma1 inh: 2.3

How did C[C@@H]1CC=C[C@@H]2[C@H]1C(=O)N(Cc1ccccc1)[C@H]2c1cccc(Br)c1 do in these assays?
Tn6 DDE FP: -10.8; ADAM10 inh: 2.3; ADAM17 inh: 8.6*; PLC-beta3 inh: 4.4; Tn7 DDE FP: 1.7; PLC-gamma1 inh: 11.7*; ADAM10 ctr: 15.7; ADAM17 confirm: 10.4*; PLCg1 ctr: 0.4; PLCbeta3 conf: 0.1

What do the screens show for `CCOC(=O)[C@]12CCCC=C1N(Cc1ccc(OC)cc1)C(=O)[C@@H]2CC(=O)NCCC(C)C`?
Tn6 DDE FP: -4.4; ADAM10 inh: -1.6; ADAM17 inh: -1.3; PLC-beta3 inh: 1.9; Tn7 DDE FP: -6.1; PLC-gamma1 inh: 3.5

What do the screens show for `CCCCNC(=O)C[C@H]1C[C@@]2(C(=O)OC)C(=C[C@H](C(C)C)O[C@@H]2C2CC2)N(Cc2ccco2)C1=O`?
Tn6 DDE FP: 2.5; ADAM10 inh: 7.2; ADAM17 inh: 0.2; PLC-beta3 inh: 4.8; Tn7 DDE FP: 1.0; PLC-gamma1 inh: -2.2

How did CCOc1ccc(-n2c(SCC(=O)Nc3ccccc3-c3ccccc3)nnc2-c2ccncc2)cc1 do in these assays?
Tn6 DDE FP: -2.3; ADAM10 inh: 0.9; ADAM17 inh: 1.5; PLC-beta3 inh: 3.6; Tn7 DDE FP: 4.8; PLC-gamma1 inh: -0.1

How did O=C(CCNS(=O)(=O)c1ccccc1C(F)(F)F)NCCCSc1ccccc1 do in these assays?
Tn6 DDE FP: 0.1; ADAM10 inh: 8.6; ADAM17 inh: 8.7*; PLC-beta3 inh: -0.7; Tn7 DDE FP: -2.2; PLC-gamma1 inh: 11.8*; ADAM10 ctr: 14.3; ADAM17 confirm: 10.1*; PLCg1 ctr: -6.1; PLCbeta3 conf: -0.7

What do the screens show for `CC(C)(C)NC(=O)CN(Cc1cccs1)C(=O)C1COc2ccccc2O1` (centres undefined)?
Tn6 DDE FP: -5.4; ADAM10 inh: -8.7; ADAM17 inh: -3.6; PLC-beta3 inh: -2.0; Tn7 DDE FP: -2.0; PLC-gamma1 inh: 9.0

How did COc1ccccc1C(=O)NC1CCCCN(Cc2cccc(F)c2)C1=O (centres undefined) do in these assays?
Tn6 DDE FP: 12.1; ADAM10 inh: 2.9; ADAM17 inh: -0.8; PLC-beta3 inh: -1.0; Tn7 DDE FP: 6.4; PLC-gamma1 inh: -0.1

Results for CCC1CCCCN1C(=O)c1ccccc1OC1CCN(S(C)(=O)=O)CC1 (centres undefined) ?
Tn6 DDE FP: 3.4; ADAM10 inh: -3.2; ADAM17 inh: -0.8; PLC-beta3 inh: -4.9; Tn7 DDE FP: -4.6; PLC-gamma1 inh: -1.5
